PvdQ acylase = blocks Pseudomonas aeruginosa PvdQ acylase activity. purified PvdQ acylase, fluorescence plate reader. inhibition, % at 10 µM. actives 0.063% (n = 340,000). AID 488965; in the data active means inhibition above about 30%, passing the limit was not always enough; inconclusive means no clear call, values can overlap the other calls;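 further: 0% = vehicle neutral wells and 100% = reference inhibitor wells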
CAL PDZ FP-1 = inhibitors of human CAL PDZ peptide binding; Q9HD26; purified CAL PDZ, TMR-peptide fluorescence polarization, 1 h; inhibition, % at 24.9 µM; actives 0.92% (n = 300,000); AID 602252;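 active means mean inhibition of at least 30% with at least half of replicates also reaching 30%; inconclusive means no clear call, values can overlap the other calls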;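 further: 0% = DMSO neutral control and 100% = excess unlabeled competitor peptide PRC23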
Glyco luc inh = blocks N-linked glycosylation in D54 reporter cells; reporter increase, % at 12.5 µM; D54 ERlucT glycosylation luciferase reporter, 24 h; percent of 100 nM tunicamycin response; AID 588692; actives 0.23% (n = 360,000);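 active means mean luciferase reporter signal, scaled so untreated is 0 and the glycosylation-blocking control 100, at or above a set limit in every replicate; inconclusive means mean reaches the limit but not every replicate does; inactive means mean below the limit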;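 further: luciferase carries N-glycosylation sites so blocking glycosylation raises the light; 0% = median of neutral control wells and 100% = median of 100 nM tunicamycin wells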
CDK5 inh = blocks human CDK5/p35 kinase activity; actives 0.01% (n = 330,000); inhibition, % at 10 µM; Recombinant CDK5/p35, ADP-Glo luminescence, 60 min;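 active means highest replicate inhibition of at least 50% and at least 75% of replicates reaching 50%; inconclusive means only one of the two criteria met; inactive means both criteria failed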;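 further: plate controls were DMSO neutral control for no effect and GW8510 at 10 µM for full effect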
Target sequence (Q00535 whole entry, looked up): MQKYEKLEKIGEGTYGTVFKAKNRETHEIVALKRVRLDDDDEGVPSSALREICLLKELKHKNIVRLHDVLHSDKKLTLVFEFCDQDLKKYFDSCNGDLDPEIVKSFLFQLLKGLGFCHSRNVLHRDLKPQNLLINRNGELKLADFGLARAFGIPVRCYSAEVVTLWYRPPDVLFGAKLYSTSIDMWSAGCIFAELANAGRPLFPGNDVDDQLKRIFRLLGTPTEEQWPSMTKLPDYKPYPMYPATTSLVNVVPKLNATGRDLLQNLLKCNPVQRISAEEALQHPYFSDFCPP
Target sequence (Q15078 whole entry, looked up): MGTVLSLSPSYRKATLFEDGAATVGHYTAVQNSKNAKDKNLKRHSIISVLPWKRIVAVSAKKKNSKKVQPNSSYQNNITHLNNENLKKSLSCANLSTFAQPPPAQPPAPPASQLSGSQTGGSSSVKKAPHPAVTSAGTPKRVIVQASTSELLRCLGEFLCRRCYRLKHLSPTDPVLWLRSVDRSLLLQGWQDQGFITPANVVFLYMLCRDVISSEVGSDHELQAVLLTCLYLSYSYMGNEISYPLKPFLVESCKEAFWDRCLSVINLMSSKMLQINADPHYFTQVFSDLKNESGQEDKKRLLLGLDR
Vif imaging = blocks HIV Vif function; actives 0.35% (n = 340,000); HEK293T cells, Vif self-association by quenched fluorescence, imaging, 24 h; inhibition, % at 7.49 µM; in the data active means inhibition above about 50%, passing the limit was not always enough; inconclusive means no clear call, values can overlap the other calls; inactive means below about 31%
CAL PDZ FP-2 = human CAL PDZ-peptide interaction inhibition | Q9HD26 | purified CAL PDZ, TMR-peptide fluorescence polarization, 1 h | inhibition, % at 20 µM | actives 0.02% (n = 330,000) | AID 504414;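 active means highest replicate inhibition of at least 40%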;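 further: plate controls were DMSO neutral control wells for no effect and unlabeled competitor peptide control wells for full effect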
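material = purified tagged CAL PDZ domain construct (CerCALP) | compound dosing = 20 µM, one dose | times = 1 h at RT | measured by = fluorescence polarization from S- and P-plane intensities, G-factor corrected | read-out = inhibition from polarization loss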
Starred values were filed as active, the others as inactive; ? = inconclusive; / = not tested or not shown; + = active, no number. Rows were chosen to be rich in hits. Some 1.4% of all compounds tested hit in one or more screens of this group.

SMILES	PvdQ acylase	CAL PDZ FP-1	Glyco luc inh	CDK5 inh	Vif imaging	CAL PDZ FP-2
CCn1nc(C)c(CN2CCC(Oc3ccc(C(=O)N4CCCC4)cc3)CC2)c1C	-11	51*	-4	-1	-8	-1
Cc1cc(=O)c2c(N(C)C)cccc2[nH]1	/	/	3	/	-3	/
COCCNC(=S)N1CCc2cc(OC)c(OC)cc2C1c1cccs1 (stereo unspecified)	-9	-2	59*	1	3	-1
CC[C@@]1(C(=O)OC)N[C@H](CN(C)C(=O)COC)[C@@H]2C(=O)N(Cc3ccccc3)C(=O)[C@@H]21	1	-4	1	0	?	-1
NS(=O)(=O)c1cccc(NC(=O)CSc2nnc(C3CC3)n2C2CC2)c1	-8	-5	0	1	0	-5
Cc1cccc(N2CCN(C(=O)c3ccc(NC4=NC5CS(=O)(=O)CC5S4)cc3)CC2C)c1 (stereo unspecified)	-18	93*	3	0	9	0
O=C(NNC(=O)C1CCC1)c1ccc(Br)cc1	-21	50*	1	1	1	0
O=S(=O)(c1ccccc1)N1CCN(CCc2ccccc2)CC1	-11	69*	-2	-1	-14	-5
O=C1[C@H]2[C@@H](c3ccc(F)cc3)N3C(=O)N(c4cccc(Cl)c4)C(=O)[C@@]3(Cc3ccccc3)[C@H]2C(=O)N1C1CCCCC1	0	-2	72*	0	0	-1
Cc1cc(NC(=O)Nc2cccc(Cl)c2)no1	/	/	-1	/	/	/
O=C(C1CCC1)N1CCN(c2ccc(Cl)cc2)CC1	36*	5	0	0	-1	3
CN(CCOc1ccccc1)C(=O)c1cc([N+](=O)[O-])ccc1N1CCOCC1	-2	33*	-1	2	-5	-1
CCC(C(=O)OCC(=O)NC(=O)c1ccccc1OC)c1ccccc1 (stereo unspecified)	-12	-1	3	0	10	-2
COC(=O)C(CC(=O)c1ccc(Br)cc1)n1nc(C)cc1C (stereo unspecified)	-11	0	2	-1	7	0
Cc1nn2c(-c3ccccc3)nnc2c2ccccc12	-11	-1	5	-2	-14	/
N#Cc1ccc(C(=O)N2CCCC(c3cc(C(=O)NCc4cccnc4)no3)C2)cc1 (stereo unspecified)	/	/	0	/	-7	/
COc1ccc(Br)cc1CN(C)C(=O)c1ccncc1	-6	+	0	-1	-2	0
CN(Cc1nccn1C)C(=O)c1cc(COc2ccc3ncccc3c2)on1	-22	42*	-1	1	-4	25
Nc1ccc(-c2cnc[nH]2)cc1[N+](=O)[O-]	-2	-6	2	0	-3	0
O=C(Cc1ccccc1)OCC(=O)c1cccc([N+](=O)[O-])c1	-15	47*	3	-2	3	0
Cc1cccc(N2CCN(C(=O)CN3C(=O)NC4(CCCCCC4)C3=O)CC2)c1C	-12	/	1	-1	-1	-1
CCCCn1c(N)c(N(CC(C)C)C(=O)CCN2C(=O)C3CC=CCC3C2=O)c(=O)[nH]c1=O (stereo unspecified)	/	/	1	/	5	/
Cc1ccccc1C(=O)N/N=C/c1ccc([N+](=O)[O-])s1	12	1	7	-1	-7	1
CCOC(=O)c1ccc(S(=O)(=O)NCC(C)(C)N2CCOCC2)cc1	-6	56*	1	0	-1	1
COCCn1c(COc2ccccc2)nnc1SCC(N)=O	-4	-1	2	3	60*	-2
SMILES	PvdQ acylase	CAL PDZ FP-1	Glyco luc inh	CDK5 inh	Vif imaging	CAL PDZ FP-2
CCOC(=O)c1ccc(-c2ccc(C=O)o2)cc1	?	64*	-2	1	-13	-1
CCCc1nnc2n1N=C(c1ccc(OC)c(OC)c1)CS2	3	4	4	-1	57*	0
O=C(O)C[C@H]1c2ccc(C(F)(F)F)cc2S(=O)(=O)N1Cc1ccccc1	1	-2	2	-1	-10	1
CN(Cc1ccc(OC(F)F)cc1)C(=O)/C=C/c1ccc(S(=O)(=O)N2CCOCC2)cc1	-14	-2	-2	2	-2	0
COc1ccc(/C(N)=N/OC(=O)Cc2ccccc2[N+](=O)[O-])cc1	-12	-5	1	0	18	-3
C=CCc1cc(C=Nc2ccc(N3CCOCC3)cc2)cc(OCC)c1O	1	-1	4	0	4	1
COc1ccc2nc3cc([N+](=O)[O-])ccc3c(NNc3ccc([N+](=O)[O-])cc3)c2c1	-7	-1	-10	1	67*	0
c1cnc2ccc(-c3ccc4ncccc4c3)cc2c1	47*	6	-15	3	18	/
COc1ccc(NC(=O)CN2C(=O)NC3(CCCCCC3)C2=O)cc1Cl	10	3	10	0	2	1
CC(C)C(=O)Nc1ccc(C(=O)N/N=C/C2CC3C=CC2C3)cc1 (stereo unspecified)	8	-1	-2	1	58*	-2
COc1ccc2[nH]c(O)c(N=NC(=O)c3ccc(NS(=O)(=O)c4cccs4)cc3)c2c1	-15	46*	2	1	-2	-1
CCN(C(=O)c1ccc2c(SCC(=O)O)c3c(nc2c1)CCC3)c1cc(Cl)ccc1OC	-12	101*	3	0	-4	0
O=C(NCC(c1ccccc1Cl)N1CCCC1)C1CCN(C(=O)Nc2ccccc2)CC1 (stereo unspecified)	-6	-4	-3	-1	-1	-1
CC1(C)Oc2ccc(C(=O)N/N=C/c3ccc(O)cc3)cc2NC1=O	5	-7	-1	1	109*	-4
N#CC(c1ccccc1)c1ccc(=O)[nH]n1 (stereo unspecified)	9	-1	1	-1	-2	0
CCOC(=O)Nc1ccc(Oc2ccccc2)cc1	-1	-2	1	0	-13	-1
CC(=O)c1ccc(N(CC(=O)NC2CCCC2)C(=O)c2csnn2)cc1	3	-4	1	-1	15	-1
CCSc1ccccc1C(=O)NCCc1ccccc1	-11	46*	-1	1	-6	0
Cc1cc(NC(=O)CSc2nc3c([nH]c4ccccc43)c(=O)n2-c2cccc(C(F)(F)F)c2)no1	-13	-1	-5	2	51*	/
Cc1ccc(C)c(OCC(O)CN2CCC(Cc3ccccc3)CC2)c1 (stereo unspecified)	-18	37*	3	2	-4	-2
COc1ccccc1NC(=O)C1CCN(C(=O)NCc2ccccc2)CC1	-16	56*	3	1	13	0
